Assay results: ChEMBL document CHEMBL1157137, “Design, synthesis and biological evaluation of piperazine analogues as CB1 cannabinoid receptor ligands” (Bioorg Med Chem, 2008)

Legend:
Cannabinoid receptor 1 [1] = molecular target: Cannabinoid receptor 1 (Rattus norvegicus, UniProt P20272); assay: Displacement of [3H]CP-55940 from CB1 receptor in Sprague-Dawley rat cerebella membrane
Method in brief: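 Male Sprague–Dawley rat (200–300 g) cerebellar membranes incubated with 3 nM [3H]CP55,940 and varied ligand concentrations in TME buffer with 0.5% fatty-acid-free BSA, 1 h at 30 °C. Filtered over PEI-soaked GF/B filters, washed five times with ice-cold buffer containing 0.1% BSA, then counted by liquid scintillation. IC50 from single determinations.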

Cannabinoid receptor 1 [2] = molecular target: Cannabinoid receptor 1 (Homo sapiens, UniProt P21554); assay: Antagonist activity at human CB1 receptor expressed in CHOK1 cells by luciferase assay; assay type: functional, cell-based, CHO-K1
Sequence of Cannabinoid receptor 1 (Homo sapiens, UniProt P21554) (P21554 whole entry): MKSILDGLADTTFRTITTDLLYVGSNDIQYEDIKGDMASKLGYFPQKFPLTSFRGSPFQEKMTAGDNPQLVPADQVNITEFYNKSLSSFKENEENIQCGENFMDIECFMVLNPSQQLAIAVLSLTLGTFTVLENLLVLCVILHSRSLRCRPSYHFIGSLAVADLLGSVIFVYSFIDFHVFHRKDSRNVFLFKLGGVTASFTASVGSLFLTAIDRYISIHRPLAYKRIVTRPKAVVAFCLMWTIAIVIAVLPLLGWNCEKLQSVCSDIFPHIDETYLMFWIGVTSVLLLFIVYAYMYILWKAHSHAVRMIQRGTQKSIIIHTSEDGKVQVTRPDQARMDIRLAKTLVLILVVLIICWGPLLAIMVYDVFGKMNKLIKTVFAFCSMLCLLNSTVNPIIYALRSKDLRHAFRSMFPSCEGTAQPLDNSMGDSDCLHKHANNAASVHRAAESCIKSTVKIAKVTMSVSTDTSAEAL

Cannabinoid receptor 2 = Cannabinoid receptor 2 (Homo sapiens, UniProt P34972); assay: Displacement of [3H]WIN-55212-2 from human CB2 receptor expressed in CHOK1 cells; assay type: cell-based, CHO-K1
Sequence of Cannabinoid receptor 2 (P34972 whole entry): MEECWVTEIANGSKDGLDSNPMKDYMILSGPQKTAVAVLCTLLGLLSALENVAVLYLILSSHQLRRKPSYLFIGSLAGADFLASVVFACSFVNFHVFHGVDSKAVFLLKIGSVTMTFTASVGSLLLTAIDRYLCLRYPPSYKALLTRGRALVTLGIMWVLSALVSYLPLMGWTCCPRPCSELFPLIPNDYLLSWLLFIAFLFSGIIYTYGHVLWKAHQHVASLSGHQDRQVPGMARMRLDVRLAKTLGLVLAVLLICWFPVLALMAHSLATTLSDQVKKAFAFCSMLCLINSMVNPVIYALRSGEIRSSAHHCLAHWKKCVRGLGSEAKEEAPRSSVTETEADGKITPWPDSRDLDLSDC
Method in brief: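 Membranes were from CHO K-1 cells transfected with human CB2. They were incubated with 3 nM [3H]WIN55,212-2 and varied ligand concentrations in TME/0.5% fatty-acid-free BSA, 1 h at 30 °C. Bound ligand was separated on 0.1% PEI-soaked GF/B filters, washed five times with ice-cold 0.1% BSA buffer, and counted by scintillation. IC50 from single determinations.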

Sequence of Cannabinoid receptor 1 (Rattus norvegicus, UniProt P20272) (P20272 whole entry): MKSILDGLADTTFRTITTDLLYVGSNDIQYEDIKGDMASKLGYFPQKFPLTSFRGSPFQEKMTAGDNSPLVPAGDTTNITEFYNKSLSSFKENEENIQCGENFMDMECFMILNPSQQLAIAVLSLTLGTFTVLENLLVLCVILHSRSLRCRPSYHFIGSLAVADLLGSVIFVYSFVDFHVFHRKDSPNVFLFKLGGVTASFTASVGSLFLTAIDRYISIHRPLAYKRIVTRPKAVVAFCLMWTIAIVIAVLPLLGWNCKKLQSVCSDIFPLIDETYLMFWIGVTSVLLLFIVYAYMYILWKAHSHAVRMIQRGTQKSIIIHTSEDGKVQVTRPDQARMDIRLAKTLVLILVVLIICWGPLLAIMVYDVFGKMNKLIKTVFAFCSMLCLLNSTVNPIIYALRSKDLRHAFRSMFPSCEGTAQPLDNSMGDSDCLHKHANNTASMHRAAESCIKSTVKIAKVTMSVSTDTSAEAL

SMILES | IC50 (Cannabinoid receptor 1 [1]) | IC50 (Cannabinoid receptor 1 [2]) | IC50 (Cannabinoid receptor 2)
CC(C)(C)NC(=O)N1CCN(C(c2ccc(Cl)cc2)c2ccccc2C(F)(F)F)CC1 (stereo not drawn) | 2.05 µM | – | –
O=C(NC1CCCCCC1)N1CCN(C(c2ccc(Br)cc2)c2ccccc2Cl)CC1 (stereo not drawn) | 0.0823 µM | 0.0494 µM | > 10 µM
CC(C)(C)NC(=O)N1CCN(C(c2ccc(Br)cc2)c2ccccc2Cl)CC1 (stereo not drawn) | 0.237 µM | 0.286 µM | 4.95 µM
Cc1ccccc1C(c1ccc(Cl)cc1)N1CCN(C(=O)NC(C)(C)C)CC1 (stereo not drawn) | 0.68 µM | 0.334 µM | > 10 µM
O=C(NC1CCCCCC1)C(=O)N1CCN(C(c2ccc(Cl)cc2)c2ccccc2Cl)CC1 (stereo not drawn) | 0.229 µM | – | –
CC(C)(C)NC(=O)N1CCN(C(c2ccc(Cl)cc2)c2ccc(Cl)cc2Cl)CC1 (stereo not drawn) | 2 µM | – | –
O=C(NCC1CCCCC1)N1CCN(C(c2ccc(Cl)cc2)c2ccc(Cl)cc2Cl)CC1 (stereo not drawn) | 0.262 µM | 1.04 µM | > 10 µM
O=C(NC1CCCCC1)C(=O)N1CCN(C(c2ccc(Cl)cc2)c2ccccc2Cl)CC1 (stereo not drawn) | 0.226 µM | – | –
O=C(NC1CCCCC1)N1CCN(C(c2ccc(Cl)cc2)c2ccccc2Cl)CC1 (stereo not drawn) | 0.0728 µM | 0.128 µM | > 10 µM
O=C(NCC1CCCCC1)N1CCN(C(c2ccc(Cl)cc2)c2ccccc2Cl)CC1 (stereo not drawn) | 0.189 µM | 0.273 µM | > 10 µM
O=C(NC1CCCCC1)N1CCN(C(c2ccc(Cl)cc2)c2ccc(Cl)cc2Cl)CC1 (stereo not drawn) | 0.104 µM | 0.367 µM | > 10 µM
O=C(NC1CCCCCC1)N1CCN(C(c2ccc(Cl)cc2)c2cccc(Cl)c2Cl)CC1 (stereo not drawn) | 0.158 µM | 0.424 µM | > 10 µM
O=C(NC1CCCCC1)N1CCN(C(c2ccc(Cl)cc2)c2ccccc2C(F)(F)F)CC1 (stereo not drawn) | 0.163 µM | 0.186 µM | > 10 µM
O=C(C1CCCCC1)N1CCN(C(c2ccc(Cl)cc2)c2ccc(Cl)cc2)CC1 | 1.39 µM | – | –
O=C(C1CCC1)N1CCN(C(c2ccc(Cl)cc2)c2ccc(Cl)cc2)CC1 | 1.07 µM | – | –
O=C(NCC1CCCCC1)N1CCN(C(c2ccc(Cl)cc2)c2ccccc2C(F)(F)F)CC1 (stereo not drawn) | 0.526 µM | 0.798 µM | > 10 µM

SMILES | IC50 (Cannabinoid receptor 1 [1]) | IC50 (Cannabinoid receptor 1 [2]) | IC50 (Cannabinoid receptor 2)
O=C(NC1CCCCC1)N1CCN(C(c2ccc(Cl)cc2)c2cccc(Cl)c2Cl)CC1 (stereo not drawn) | 0.186 µM | 0.441 µM | > 10 µM
CC(C)(C)NC(=O)N1CCN(C(c2ccc(Cl)cc2)c2cccc(Cl)c2Cl)CC1 (stereo not drawn) | 0.783 µM | 0.316 µM | > 10 µM
Cc1ccccc1C(c1ccc(Cl)cc1)N1CCN(C(=O)NCC2CCCCC2)CC1 (stereo not drawn) | 0.291 µM | 0.34 µM | > 10 µM
Cc1ccccc1C(c1ccc(Cl)cc1)N1CCN(C(=O)NC2CCCCC2)CC1 (stereo not drawn) | 0.248 µM | 0.195 µM | > 10 µM
O=C(NC1CCCCCC1)N1CCN(C(c2ccc(Cl)cc2)c2ccccc2Cl)CC1 (stereo not drawn) | 0.0665 µM | 0.226 µM | > 10 µM
Cc1ccccc1C(c1ccc(Cl)cc1)N1CCN(C(=O)NC2CCCCCC2)CC1 (stereo not drawn) | 0.151 µM | 0.163 µM | > 10 µM
CC(C)(C)NC(=O)N1CCN(C(c2ccc(Cl)cc2)c2ccccc2Cl)CC1 (stereo not drawn) | 0.122 µM | 0.443 µM | 4.82 µM
O=C(NCC1CCCCC1)N1CCN(C(c2ccc(Cl)cc2)c2cccc(Cl)c2Cl)CC1 (stereo not drawn) | 2 µM | – | –
CCCCCC(=O)N1CCN(C(c2ccc(Cl)cc2)c2ccc(Cl)cc2)CC1 | 1.15 µM | – | –
O=C(NC1CCCCC1)N1CCN(C(c2ccc(Cl)cc2)c2ccc(Cl)cc2)CC1 | 0.914 µM | – | –
O=C(NCC1CCCCC1)N1CCN(C(c2ccc(Br)cc2)c2ccccc2Cl)CC1 (stereo not drawn) | 0.127 µM | 0.146 µM | > 10 µM
O=C(NC1CCCCC1)N1CCN(C(c2ccc(Br)cc2)c2ccccc2Cl)CC1 (stereo not drawn) | 0.103 µM | 0.0628 µM | > 10 µM
CCCCCC(=O)N1CCN(C(c2ccc(Cl)cc2)c2ccc(Cl)cc2Cl)CC1 (stereo not drawn) | 0.257 µM | – | –
O=C(NC1CCCCCC1)N1CCN(C(c2ccc(Cl)cc2)c2ccccc2C(F)(F)F)CC1 (stereo not drawn) | 0.141 µM | 0.204 µM | > 10 µM
O=C(NC1CCCCCC1)N1CCN(C(c2ccc(Cl)cc2)c2ccc(Cl)cc2Cl)CC1 (stereo not drawn) | 0.0892 µM | 0.729 µM | > 10 µM
